According to ChEMBL document CHEMBL5154735, “Interaction of A3 adenosine receptor ligands with the human multidrug transporter ABCG2” (Eur J Med Chem, 2022):

Tests used:
ABCG2 [1] = target: T1, ABCG2 (Homo sapiens, UniProt Q9UNQ0); experiment: Activation of human ABCG2-mediated ATPase activity preincubated for 2 mins followed by ATP addition at 10 M and measured after 20 mins by colorimetric assay relative to control; set-up: dose or concentration left out as unconfirmed; settings: read-out: Activity
T1 sequence (Q9UNQ0 whole entry): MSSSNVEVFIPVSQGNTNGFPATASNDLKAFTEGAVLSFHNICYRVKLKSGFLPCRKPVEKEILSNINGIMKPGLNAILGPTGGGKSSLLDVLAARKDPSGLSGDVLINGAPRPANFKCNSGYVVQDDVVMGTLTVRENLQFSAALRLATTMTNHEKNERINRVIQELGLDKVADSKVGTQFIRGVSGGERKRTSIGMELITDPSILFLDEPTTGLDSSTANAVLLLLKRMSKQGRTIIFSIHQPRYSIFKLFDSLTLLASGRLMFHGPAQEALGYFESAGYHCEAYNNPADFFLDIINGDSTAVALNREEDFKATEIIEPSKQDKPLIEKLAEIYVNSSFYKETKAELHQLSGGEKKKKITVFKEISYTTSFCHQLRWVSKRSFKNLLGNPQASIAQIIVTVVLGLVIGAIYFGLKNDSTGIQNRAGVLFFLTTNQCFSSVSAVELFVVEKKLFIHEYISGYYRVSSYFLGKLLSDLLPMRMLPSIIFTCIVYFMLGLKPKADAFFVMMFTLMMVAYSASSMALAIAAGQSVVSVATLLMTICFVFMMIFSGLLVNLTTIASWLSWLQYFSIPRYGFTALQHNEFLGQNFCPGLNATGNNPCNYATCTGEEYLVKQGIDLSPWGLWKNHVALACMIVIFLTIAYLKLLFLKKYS
How it was run: (§1)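 Total membrane vesicles from High-Five insect cells expressing human ABCG2 (hypotonic lysis, differential centrifugation), 10 μg protein/tube, in MES-Tris pH 6.8 buffer with KCl, MgCl2, NaN3, EGTA, ouabain, DTT. Compound in DMSO added ± sodium orthovanadate (0.3 mM), DMSO control. Preincubated 2 min at 37°C, then 5 mM ATP, 20 min. SDS stop, Pi measured colorimetrically. Three independent experiments in duplicate, mean ± SE.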

ABCG2 [2] = target: T1, ABCG2; experiment: Activation of human ABCG2-mediated ATPase activity preincubated for 2 mins followed by ATP addition at 2.5 M and measured after 20 mins by colorimetric assay relative to control; set-up: dose or concentration left out as unconfirmed; settings: read-out: Activity; how it was run: as §1
Adenosine receptor A3 = target: T2, Adenosine receptor A3 (Homo sapiens, UniProt P0DMS8); experiment: Binding affinity towards human adenosine A3 receptor
T2 sequence (P0DMS8 whole entry): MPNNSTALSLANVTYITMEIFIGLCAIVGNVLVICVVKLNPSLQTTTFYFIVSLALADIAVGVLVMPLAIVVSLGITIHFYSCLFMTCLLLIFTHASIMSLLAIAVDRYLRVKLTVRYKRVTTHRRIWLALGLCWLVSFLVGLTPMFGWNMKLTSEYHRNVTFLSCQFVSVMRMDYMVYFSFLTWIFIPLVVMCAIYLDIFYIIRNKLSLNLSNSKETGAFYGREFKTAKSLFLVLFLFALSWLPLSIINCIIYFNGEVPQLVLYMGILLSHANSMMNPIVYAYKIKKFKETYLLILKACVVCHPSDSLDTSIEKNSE

ABCG2 [3] = target: T1, ABCG2; experiment: Activation of human ABCG2-mediated ATPase activity preincubated for 2 mins followed by ATP addition at 100 nM and measured after 20 mins by colorimetric assay relative to control; settings: read-out: Activity; how it was run: as §1
[4] = target: T3, Broad substrate specificity ATP-binding cassette transporter ABCG2 (Homo sapiens, UniProt Q9UNQ0); experiment: Activation of human ABCG2-mediated ATPase activity preincubated for 2 mins followed by ATP addition and measured after 20 mins by colorimetric assay; how it was run: as §1
T3 sequence (Q9UNQ0 whole entry): T1 sequence (Q9UNQ0 whole entry)

ABCG2 [5] = target: T1, ABCG2; experiment: Inhibition of human ABCG2 in human R5 cells assessed as inhibition of mitoxantrone efflux at 10 uM measured by flow cytometric analysis relative to control; type: cell-based; settings: probe mitoxantrone
How it was run: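 HEK293 cells transfected with full-length ABCG2 (R-5) or empty pcDNA vector, grown in MEM with 10% FBS and 2 mg/ml G418. Cells incubated in IMDM with 5% FBS, 5 μM mitoxantrone (final) ± compound, 37°C for 45 min. Washed in cold IMDM, resuspended in cold PBS with 1% BSA, read by flow cytometry.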

ABCG2 [6] = target: T1, ABCG2; experiment: Effect on human ABCG2 transporter preincubated for 2 mins followed by ATP addition assessed as basal ATPase activity at 2.5 uM and measured after 20 mins by colorimetric assay relative to control; settings: read-out: Activity; how it was run: as §1
ABCG2 [7] = target: T1, ABCG2; experiment: Activation of human ABCG2-mediated ATPase activity preincubated for 2 mins followed by ATP addition at 10 uM and measured after 20 mins by colorimetric assay relative to control; settings: read-out: Activity; how it was run: as §1
ABCG2 [8] = target: T1, ABCG2; experiment: Activation of human ABCG2-mediated ATPase activity preincubated for 2 mins followed by ATP addition at 2.5 uM and measured after 20 mins by colorimetric assay relative to control; settings: read-out: Activity; how it was run: as §1
ABCG2 [9] = target: T1, ABCG2; experiment: Effect on human ABCG2 transporter preincubated for 2 mins followed by ATP addition assessed as basal ATPase activity at 10 uM and measured after 20 mins by colorimetric assay relative to control; settings: read-out: Activity; how it was run: as §1

SMILES	activity at 20 min (ABCG2 [1]) [%]	activity at 20 min (ABCG2 [2]) [%]	Ki (Adenosine receptor A3) [nM]	activity at 20 min, 0.1 µM (ABCG2 [3]) [%]	other results
CCCNc1nc(C#Cc2ccc(Cl)s2)nc2c1ncn2[C@@H]1O[C@H](C(=O)NC)[C@@H](O)[C@H]1O	122	124	–	–	–
CNC(=O)[C@H]1O[C@@H](n2cnc3c(NC)nc(C#Cc4ccc(Cl)s4)nc32)[C@H](O)[C@@H]1O	122	112	–	–	–
Cn1cnc2c(NCCc3ccccc3)nc(C#Cc3ccc(Cl)s3)nc21	–	–	≥ 99	92.1	–
COc1ccc(CCNC2=NC(I)=NC3=NC=CC32)cc1O (configuration not stated)	–	–	≥ 99	79.6	–
Fc1ccc(C#CC2=NC3=NC=NC3C(NCc3cccc(Cl)c3)=N2)cc1F (configuration not stated)	164	165	≥ 99	–	EC50 [4]: 50 nM; inhibition at 10 µM (ABCG2 [5]): 81.4%
COc1ccc(CCNC2=NC(C#Cc3ccc(Cl)s3)=NC3=NC=CC32)cc1O (configuration not stated)	–	–	≥ 99	104	–
Clc1ccc(C#CC2=NC3=NC=NC3C(NCCc3ccccc3)=N2)s1 (configuration not stated)	–	–	≥ 99	80.8	–
Oc1ccc(CCNC2=NC(C#Cc3ccc(Cl)s3)=NC3=NC=NC32)cc1O (configuration not stated)	–	–	≥ 99	95.9	–
CNC(=O)C1O[C@@H](n2cnc3c(NCc4cccc(I)c4)ncnc32)[C@H](O)[C@@H]1O (single isomer, unassigned)	98.2	66.2	–	–	EC50 [4]: 70 nM
O[C@@H]1[C@H](O)C2CC2[C@H]1n1cnc2c(NCc3cccc(Cl)c3)nc(C#Cc3ccc(F)c(F)c3)nc21 (single isomer, unassigned)	54.1	75.2	≥ 99	–	–
CNC(=O)C12CC1[C@@H](n1cnc3cnc(C#Cc4ccc(F)c(F)c4)nc31)[C@H](O)[C@@H]2O (single isomer, unassigned)	–	–	–	–	activity at 20 min, 2.5 µM (ABCG2 [6]): ≤ 30%; activity at 20 min, 10 µM (ABCG2 [7]): 64.2%
CNC(=O)C12CC1[C@@H](n1cnc3c(N[C@H]4C[C@@H]4c4ccc(F)c(F)c4)nc(C#Cc4cccc(F)c4)nc31)[C@H](O)[C@@H]2O (single isomer, unassigned)	–	–	–	–	activity at 20 min, 2.5 µM (ABCG2 [8]): 101%; EC50 [4]: 14 nM; inhibition at 10 µM (ABCG2 [5]): 97.2%
CNC(=O)C12CC1[C@@H](n1cnc3c(N[C@@H]4C[C@H]4c4ccc(F)c(F)c4)nc(C#Cc4cccc(F)c4)nc31)[C@H](O)[C@@H]2O (single isomer, unassigned)	–	–	–	–	activity at 20 min, 2.5 µM (ABCG2 [8]): 74.8%; EC50 [4]: 13 nM; inhibition at 10 µM (ABCG2 [5]): 97.4%
CNC(=O)C12CC1[C@@H](n1cnc3c(NCc4cccc(Cl)c4)nc(C#Cc4cccc(Cl)c4)nc31)[C@H](O)[C@@H]2O (single isomer, unassigned)	–	–	–	–	activity at 20 min, 10 µM (ABCG2 [9]): ≤ 30%; activity at 20 min, 2.5 µM (ABCG2 [8]): 49.3%
CNC(=O)C12CC1[C@@H](n1cnc3c(NCc4cccc(Cl)c4)nc(C#Cc4ccc(Cl)s4)nc31)[C@H](O)[C@@H]2O (single isomer, unassigned)	92.9	97.5	–	–	–
